Measured values from different studies.
Lines come from different studies, so protocols differ.

CC(C)(C)c1sc2ncnc(Oc3c(F)cccc3OC(F)(F)F)c2c1-c1ccc(Cl)cc1
Cmax (mouse, plasma; intravenous, 1 mg/kg, single dose): 2560 ng/mL

NCc1ccc(-c2nn(Cc3ccccc3)c3ccccc23)o1
Cmax (male CD-1 mouse, plasma; intraperitoneal, 30 mg/kg): 4030 ng/mL

Cc1cc(-c2ccnc3[nH]cc(F)c23)cc(F)c1[C@@]1(O)[C@H](C)CN(C(=O)CN)C[C@@H]1C
Cmax (male CD-1 mouse, plasma; intravenous, 1 mg/kg): 1980 ng/mL

Cc1ncsc1-c1ccc([C@H](CC(=O)N2CCN(c3ccc(C#Cc4ccc(C(=O)N5CCC(n6cc(-c7ccc8c(c7)CCN8C(=O)Cc7cccc(OC(F)(F)F)c7)c7c(N)ncnc76)CC5)cc4)cn3)CC2)NC(=O)[C@@H]2C[C@@H](O)CN2C(=O)[C@@H](NC(=O)C2(F)CC2)C(C)(C)C)cc1
Cmax (male C57BL/6 mouse, plasma; intravenous, 1 mg/kg): 19600 ng/mL

O=C1CCC(N2Cc3cc(C4CCN(Cc5ccccc5)CC4)ccc3C2=O)C(=O)N1 (stereo not drawn)
Cmax (male CD-1 mouse, plasma; oral, 3 mg/kg): 273 ng/mL

Cc1cc(-c2ccnc3[nH]cc(F)c23)cc(F)c1[C@@]1(O)[C@H](C)CN(C2CCS(=O)(=O)CC2)C[C@@H]1C
Cmax (male CD-1 mouse, plasma; oral, 3 mg/kg): 750 ng/mL

Cc1nc2ccc(OCc3ccc(C(F)(F)F)cc3)cc2[nH]1
Cmax (male BALB/c mouse, plasma; oral, 10 mg/kg): 5890 ng/mL

COCC(=O)N1CCc2[nH]c3c(Cl)c(Cl)ccc3c2[C@@H]1C
Cmax (C57BL/6 mouse, blood; oral, 20 mg/kg): 3.47 µM

NCc1ccc(-c2nn(Cc3ccncc3)c3ccccc23)o1
Cmax (male CD-1 mouse, plasma; oral, 10 mg/kg): 168 ng/mL

Cc1ncsc1-c1ccc([C@H](C)NC(=O)[C@@H]2C[C@@H](O)CN2C(=O)[C@@H](NC(=O)CCCCCCCCC(=O)N2CCC(n3cc(-c4ccc5c(c4)CCN5C(=O)Cc4cccc(OC(F)(F)F)c4)c4c(N)ncnc43)CC2)C(C)(C)C)cc1
Cmax (male C57BL/6 mouse, plasma; intravenous, 1 mg/kg): 3420 ng/mL

C=CCn1c(=O)c2cnc(Nc3ccc(N4CCN(C)CC4)cc3)nc2n1-c1ccc2c(n1)[C@@](O)(CC)CC2
Cmax (mouse, plasma; oral, 60 mg/kg): 10.5 µM

CN(C)C(=O)c1cc2cnc(Nc3ccc(-c4ccc5c(=O)cc(N6CCOCC6)oc5c4)cc3)nc2n1C1CCCC1.Cl
Cmax (BALB/c mouse, plasma; intravenous, 2 mg/kg): 3690 ng/mL

COC1=CC(c2ccc[nH]2)=N/C1=C\c1cc(Cc2ccc(OC(F)(F)F)cc2)c(C)[nH]1.Cl
Cmax (male CD-1 mouse, liver; oral, 40 mg/kg, single dose): 2660 ng/mL

COc1cc(C2C3=C(COC3=O)N(CCO)c3cc4c(cc32)CCC4)cc(OC)c1OC (stereo not drawn)
Cmax (female C57BL/6 mouse, plasma; intraperitoneal, 50 mg/kg): 1040 ng/mL

C[C@@H](CN1CCC(n2c(=O)[nH]c3cc(Cl)ccc32)CC1)NC(=O)c1ccc2ccccc2c1
Cmax (male CD-1 mouse, brain; intravenous, 1 mg/kg, single dose): 0.236 ng/mL

COC1=CC(c2ccc[nH]2)=N/C1=C\c1[nH]c(Cc2ccc(OC(F)(F)F)cc2)cc1Cc1ccc(OC(F)(F)F)cc1
Cmax (male CD-1 mouse, liver; oral, 40 mg/kg, single dose): 20300 ng/mL

Cc1ccc(OCC(=O)N[C@@H](Cc2c[nH]c3ccccc23)C(=O)OC(C)C)cc1
Cmax (male Sprague-Dawley mouse, plasma; oral, 20 mg/kg): 2560 ng/mL

OCc1nc2ccc(NCc3ccc(C(F)(F)F)cc3)cc2[nH]1
Cmax (male BALB/c mouse, plasma; intravenous, 1 mg/kg): 378 ng/mL

Cc1ccc(N(c2ccc(NC(=O)CN(C)c3ccccc3N3CCCC3=O)cc2)C(C)C)cc1
Cmax (male CD-1 mouse, plasma; oral, 20 mg/kg): 1000 ng/mL

CCOC(=O)c1c(NC(=O)CNC(C)C)sc2c1CCCCC2
Cmax (male mouse, plasma; intraperitoneal, 100 mg/kg, single dose): 6340 ng/mL

OCc1ccc(-c2nn(Cc3ccccc3)c3ccccc23)o1
Cmax (male CD-1 mouse, plasma; intraperitoneal, 30 mg/kg): 5540 ng/mL
